The source of these data is PubChem BioAssay.

Activity calls are given as the source filed them. Rule as the data show it, unless noted: active = inhibition above about 30%; inactive = the rest.

Test [1] can be described thus: reducers of endogenous Her2 protein level, primary screen, SKBR3 breast tumor cells, AlphaScreen, ATP viability (AID 461;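 active = Her2 level under about 52% in both replicate screens, with viability over 70% of control, limit read from the data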;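 as to Her2 level: lower value means less Her2 protein in the cells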;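 as to viability: percent of carrier control wells set as 100% viability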). The note with it: 18-24 h, measured here: SKBR3 viability, ATP luminescence, at 10 µM. Background: In Alpha technology, singlet oxygen from a donor bead excites a nearby acceptor bead.
Test [2] has as its target Receptor tyrosine-protein kinase erbB-2 (Homo sapiens) (UniProt P04626). The description is as above. The note with it: 18-24 h, at 10 µM, stronger effect = lower value.
A short description of test [3]: SK-BR-3 cell growth inhibitors, pilot screen, 24 h, human (AID 572;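 active = viability at or below 10% of carrier control in both of two separate runs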;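 also: compound exposure lasted between 18 and 24 h rather than exactly 24 h; 100% = carrier-treated control wells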). As to conditions: SK-BR-3 viability, CellTiter-Glo luminescence, at 10 µM, stronger effect = lower value.
Test [4] in a line: HUVEC growth inhibition – cell-based, human, primary screen (AID 575;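 active = viability at or below 30% in both replicate assays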;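 also: 100% = median of untreated cell wells with 0.1% DMSO on each plate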). As to conditions: HUVEC proliferation, CellTiter-Glo luminescence, 72 h; at 10 µM; stronger effect = lower value. Summed up:
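System – primary HUVEC, no more than 12 passages · Medium – Low-serum (2% FBS) EBM, supplemented · Times – 72 h exposure, 37 °C, 5% CO2, 30 min RT equilibration · Measured by – luminescent ATP assay · Read-out – % viability relative to median vehicle-well signal on each plate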
On the technique in general: Cellular ATP, detected with luciferase, serves as a proxy for viable cell number.

A short description of test [5]: growth inhibitors of H69AR lung tumor, primary screen, human, duplicate replicates (AID 580;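 active = viability at or under a set limit in both replicates, limit being median viability minus 3 SD, cut at about 48% in these data, passing the limit was not always enough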;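 also: 100% = mean luminescence of untreated wells and 0% = no signal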). The note with it: H69AR lung tumor cells viability, ATP luminescence, 72 h; at 10 µM; stronger effect = lower value.
A short description of test [6]: reversal of MRP1-mediated doxorubicin resistance, pilot screen, H69AR cells, doxorubicin co-treatment (AID 601;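 active = viability loss from added drug above about 55%, and viability with drug at most 40%, in both replicates, limit read from the data, passing the limit was not always enough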). The note with it: CellTiter-Glo, 72 h, at 10 µM; for differential viability (reversal): stronger effect = higher value.
Test [7] can be described thus: 384-well plate pilot, post-Golgi transport modulator project, inhibition of yeast transport mutant growth (AID 636; in the data active = inhibition above about 31%). As to conditions: absorbance 615 nm, about 18 h, stronger effect = higher value.
The nature of test [8]: growth suppression of yeast trafficking mutant, preliminary HTS, modulators of trafficking downstream of Golgi apparatus project, 1536-format plate, OD 615 nm (AID 637). The note with it: yeast transport mutant growth, absorbance 615 nm, 18 h; stronger effect = higher value.
Where [9] appears, read: H69AR cells + 2 uM doxorubicin, measured here: viability with 2 uM doxorubicin, stronger effect = lower value.
[10] abbreviates: H69AR cells, compound alone cytotoxicity.

Receptor tyrosine-protein kinase erbB-2 (Homo sapiens), sequence (P04626 whole entry, looked up): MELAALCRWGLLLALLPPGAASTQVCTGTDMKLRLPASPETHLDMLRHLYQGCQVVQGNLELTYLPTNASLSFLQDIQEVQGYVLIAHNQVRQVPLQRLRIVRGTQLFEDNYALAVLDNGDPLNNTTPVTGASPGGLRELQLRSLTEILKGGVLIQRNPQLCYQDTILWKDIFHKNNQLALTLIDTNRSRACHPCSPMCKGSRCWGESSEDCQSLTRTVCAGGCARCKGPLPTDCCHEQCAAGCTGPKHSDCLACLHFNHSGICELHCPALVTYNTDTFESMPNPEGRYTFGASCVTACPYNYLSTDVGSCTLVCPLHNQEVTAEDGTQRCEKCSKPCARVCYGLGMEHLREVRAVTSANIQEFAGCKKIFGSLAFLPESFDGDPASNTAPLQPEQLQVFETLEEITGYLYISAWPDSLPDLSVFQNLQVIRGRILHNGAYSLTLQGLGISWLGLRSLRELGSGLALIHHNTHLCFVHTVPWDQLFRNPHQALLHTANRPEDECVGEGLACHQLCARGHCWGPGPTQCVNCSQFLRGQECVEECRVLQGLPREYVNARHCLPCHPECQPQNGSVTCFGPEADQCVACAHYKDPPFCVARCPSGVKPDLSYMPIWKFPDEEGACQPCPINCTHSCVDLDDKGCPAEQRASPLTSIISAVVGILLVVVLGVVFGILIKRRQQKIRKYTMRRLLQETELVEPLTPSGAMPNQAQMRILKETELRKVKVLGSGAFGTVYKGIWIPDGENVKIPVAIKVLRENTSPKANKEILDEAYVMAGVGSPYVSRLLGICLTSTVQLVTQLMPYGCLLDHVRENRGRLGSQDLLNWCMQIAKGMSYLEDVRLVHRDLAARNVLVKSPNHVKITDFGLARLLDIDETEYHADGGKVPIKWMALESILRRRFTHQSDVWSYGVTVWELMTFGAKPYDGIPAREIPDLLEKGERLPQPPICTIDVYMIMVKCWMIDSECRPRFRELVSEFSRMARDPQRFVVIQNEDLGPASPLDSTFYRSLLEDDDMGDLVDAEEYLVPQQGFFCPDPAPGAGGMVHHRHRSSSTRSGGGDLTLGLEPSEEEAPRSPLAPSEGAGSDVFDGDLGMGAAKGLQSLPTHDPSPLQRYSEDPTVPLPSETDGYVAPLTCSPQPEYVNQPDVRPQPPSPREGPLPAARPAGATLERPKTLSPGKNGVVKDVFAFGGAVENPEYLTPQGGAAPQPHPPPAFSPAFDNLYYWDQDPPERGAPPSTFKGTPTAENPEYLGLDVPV

By viability is commonly meant a read-out of living cells in per cent, often relative to untreated cells. Usually inhibition stands for the change of the read-out against control, counted positive when it falls. For `O=S(=O)(c1ccc(-c2csc(-c3cccnc3)n2)cc1)N1CCCCC1`, the viability was 106% in test [1]; 106% (inactive) in test [3]; 81.1% (inactive) in test [4]; 84.2% (inactive) in test [5]; 83% in test [6] (setting [9]); 84.2% in test [6] (setting [10]). For the same compound, the Her2 level in test [2] is 102% (inactive). For the same compound, the differential viability (reversal) in test [6] (H69AR cells + 2 uM doxorubicin) was 1.22% (inactive). The inhibition in test [7] was 0% (inactive); in test [8], -1.75% (inactive).
For `Cc1cnc(C(=O)Nc2ccc(-n3cnnn3)cc2)cn1`, the viability was 100% in test [1]; 100% (inactive) in test [3]; 101% (inactive) in test [4]; 105% (inactive) in test [5]; 88.9% in test [6] (setting [9]); 105% in test [6] (setting [10]). Further, the Her2 level in test [2] is 98.5% (inactive). Further, the differential viability (reversal) in test [6] (H69AR cells + 2 uM doxorubicin) is 16.4% (inactive). Further, the values for the inhibition in test [7] and in test [8] were -4.93% (inactive) and -4.68% (inactive), respectively.
On to `CC(=Nc1ccc(C)c(C)c1)C1=C(O)CCC1=O`, for which the viability in test [1] is 102%; in test [3], 102% (inactive); in test [4] it was 95.1% (inactive); in test [5], 94.7% (inactive); in test [6] (setting [9]), 82.8%; in test [6] (setting [10]), 94.7%. Moreover, in test [2], the Her2 level was 88.5% (inactive). Moreover, the differential viability (reversal) in test [6] (H69AR cells + 2 uM doxorubicin) was 12% (inactive). The inhibition in test [7] was -3.73% (inactive); in test [8], -2.46% (inactive).
`COc1cccc(-c2nnc(SCC(=O)N3CCCc4ccccc43)o2)c1`: the viability in test [1] is 93.5%; in test [3], 93.5% (inactive); in test [4], 60.4% (inactive); in test [5], 90.6% (inactive); in test [6] (setting [9]), 85.8%; in test [6] (setting [10]) it was 90.6%. Further, the Her2 level in test [2] is 87.5% (inactive). Also, the differential viability (reversal) in test [6] (H69AR cells + 2 uM doxorubicin) is 4.79% (inactive). The figures for the inhibition in test [7] and in test [8] were -4.61% (inactive) and -3.33% (inactive), respectively.
For `Cc1cnc(SCCc2ccncc2)nc1C`, the viability is 97% in test [1]; 97% (inactive) in test [3]; 109% (inactive) in test [4]; 86.6% (inactive) in test [5]; 76.9% in test [6] (setting [9]); 86.6% in test [6] (setting [10]). Moreover, the Her2 level in test [2] was 109% (inactive). Moreover, the differential viability (reversal) in test [6] (H69AR cells + 2 uM doxorubicin) is 9.61% (inactive). Also, the inhibition was -2.05% (inactive) in test [7] and 5.17% (inactive) in test [8].
For the compound `CCCCOc1ccc(C(=O)Nn2cnnc2)cc1`, the viability was 95.5% in test [1]; 95.5% (inactive) in test [3]; 84.5% (inactive) in test [4]; 89.5% (inactive) in test [5]; 89.4% in test [6] (setting [9]); 89.5% in test [6] (setting [10]). For the same compound, in test [2], the Her2 level is 87% (inactive). Also, the differential viability (reversal) in test [6] (H69AR cells + 2 uM doxorubicin) was 0.185% (inactive). Besides, the inhibition in test [7] was -5% (inactive); in test [8], -2% (inactive).
`O=C(Cn1nnc2ccccc2c1=O)NC1CCCc2ccccc21` (stereo not given): the viability was 77% in test [1]; 77% (inactive) in test [3]; 101% (inactive) in test [4]; 103% (inactive) in test [5]; 95.4% in test [6] (setting [9]); 103% in test [6] (setting [10]). For the same compound, in test [2], the Her2 level was 97.5% (inactive). Further, in test [6] (H69AR cells + 2 uM doxorubicin), the differential viability (reversal) was 7.25% (inactive). For the same compound, the inhibition is -2.67% (inactive) in test [7] and 4.68% (inactive) in test [8].
Turning to `O=C1NC(c2ccccc2)(C(F)(F)F)SC2=CCCCCN12` (stereo not given), the viability in test [1] is 90.5%; in test [3], 90.5% (inactive); in test [4], 86.2% (inactive); in test [5] it was 94.3% (inactive); in test [6] (setting [9]), 92%; in test [6] (setting [10]) it was 94.3%. Moreover, the Her2 level in test [2] is 106% (inactive). In addition, the differential viability (reversal) in test [6] (H69AR cells + 2 uM doxorubicin) is 2.37% (inactive). The inhibition in test [7] is -3.29% (inactive); in test [8], -3.33% (inactive).
Take `CCOC(=O)c1ccc(NC(=O)c2ccc(NS(C)(=O)=O)cc2)cc1`: the viability in test [1] is 97%; in test [3], 97% (inactive); in test [4], 92.1% (inactive); in test [5] it was 82.9% (inactive); in test [6] (setting [9]) it was 79%; in test [6] (setting [10]) it was 82.9%. Moreover, the Her2 level in test [2] is 83% (inactive). Besides, in test [6] (H69AR cells + 2 uM doxorubicin), the differential viability (reversal) is 3.85% (inactive). The inhibition is -0.8% (inactive) in test [7] and -4.92% (inactive) in test [8].
Regarding `c1ccc(CNc2c3c(nc4ncnn24)CCCC3)nc1`, the viability in test [1] is 95.5%; in test [3], 95.5% (inactive); in test [4] it was 109% (inactive); in test [5] it was 85.2% (inactive); in test [6] (setting [9]), 89.5%; in test [6] (setting [10]) it was 85.2%. In addition, the Her2 level in test [2] was 83.5% (inactive). The differential viability (reversal) in test [6] (H69AR cells + 2 uM doxorubicin) is -4.29% (inactive). Further, the values for the inhibition in test [7] and in test [8] were -5.34% (inactive) and -3.33% (inactive), respectively.
As for `N#CC1(c2ccccc2)CCC(=NO)CC1` (stereo not given), the viability in test [1] is 106%; in test [3] it was 106% (inactive); in test [4] it was 90.2% (inactive); in test [5], 98.1% (inactive); in test [6] (setting [9]), 96.8%; in test [6] (setting [10]), 98.1%. Further, the Her2 level in test [2] is 91.5% (inactive). For the same compound, the differential viability (reversal) in test [6] (H69AR cells + 2 uM doxorubicin) was 1.23% (inactive). Further, the inhibition in test [7] was -3.7% (inactive); in test [8], -2.06% (inactive).
Take `Cn1nc(C(=O)NC2CCCCCC2)ccc1=O`: the viability in test [1] was 126%; in test [3], 126% (inactive); in test [4], 101% (inactive); in test [5], 111% (inactive); in test [6] (setting [9]), 92%; in test [6] (setting [10]) it was 111%. Also, in test [2], the Her2 level is 104% (inactive). The differential viability (reversal) in test [6] (H69AR cells + 2 uM doxorubicin) was 19.2% (inactive). In addition, the figures for the inhibition in test [7] and in test [8] were -2.6% (inactive) and -0.79% (inactive), respectively.
Consider `[O-][n+]1c2ccc3nonc3c2nn1-c1ccccc1Cl`, for which the viability in test [1] is 136%; in test [3], 136% (inactive); in test [4] it was 89.3% (inactive); in test [5], 95.1% (inactive); in test [6] (setting [9]) it was 79%; in test [6] (setting [10]), 95.1%. In addition, in test [2], the Her2 level was 124% (inactive). The differential viability (reversal) in test [6] (H69AR cells + 2 uM doxorubicin) was 16.1% (inactive). Moreover, the figures for the inhibition in test [7] and in test [8] were -0.4% (inactive) and -6.45% (inactive), respectively.
With `CN(C)c1ccc(/C(=N\O)c2ccccc2)cc1`, the viability was 98.5% in test [1]; 98.5% (inactive) in test [3]; 93.9% (inactive) in test [4]; 92.8% (inactive) in test [5]; 90.3% in test [6] (setting [9]); 92.8% in test [6] (setting [10]). For the same compound, the Her2 level in test [2] was 114% (inactive). For the same compound, in test [6] (H69AR cells + 2 uM doxorubicin), the differential viability (reversal) is 2.59% (inactive). Also, the figures for the inhibition in test [7] and in test [8] were 0.13% (inactive) and -13.5% (inactive), respectively.
For `CCN1C(=O)/C(=C2\C=Cc3ccccc3N2CC)OC1=S`, the viability is 95.5% in test [1]; 95.5% (inactive) in test [3]; 85.9% (inactive) in test [4]; 72% (inactive) in test [5]; 64.7% in test [6] (setting [9]); 72% in test [6] (setting [10]). For the same compound, in test [2], the Her2 level is 100% (inactive). Besides, in test [6] (H69AR cells + 2 uM doxorubicin), the differential viability (reversal) is 7.3% (inactive). Besides, the values for the inhibition in test [7] and in test [8] were -4.23% (inactive) and 2.33% (inactive), respectively.
Take `Cc1ccccc1-n1c(=O)cc(NCc2ccc3c(c2)OCO3)[nH]c1=O`: the viability in test [1] is 94.5%; in test [3], 94.5% (inactive); in test [4], 104% (inactive); in test [5], 103% (inactive); in test [6] (setting [9]), 100%; in test [6] (setting [10]) it was 103%. In addition, the Her2 level in test [2] is 89.5% (inactive). The differential viability (reversal) in test [6] (H69AR cells + 2 uM doxorubicin) was 2.75% (inactive). In addition, the inhibition is -2.57% (inactive) in test [7] and 1.75% (inactive) in test [8].
